# Data from paper PMC9294072 (ACS chemical biology, 2022).
# Where no end group is shown, it is not given here. [ ]: non-standard residue; d: D form. Arg(Me2a) = CN(C)C(=N)NCCC[C@H](N)C(=O)O; Arg(Me2s) = CN=C(NC)NCCC[C@H](N)C(=O)O; pS = N[C@@H](COP(=O)(O)O)C(=O)O
# Target: T1, hNatD (Homo sapiens, UniProt Q86UY6)
# Assay: Continuous fluorescence-based acetylation assay
# Assay type: biochemical
# Conditions: G4V relative to G4D
# Procedure, shortened: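 hNatD activity monitored continuously by fluorescence at 25 °C. All components except peptide were preincubated for 10 min, then the reaction was started with varying peptide concentrations. For AcCoA characterization, the peptide substrate was fixed at 50 μM. Readings were taken at 400–415 nm and 460–485 nm. Signal was converted to CoA via a standard curve, and initial velocities were fit to Michaelis-Menten or substrate-inhibition models. Run at least in duplicate.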
row,Substance,fold higher kcat/Km for G4V than G4D [fold]
1,G4V: oncohistone H4/H2A pentapeptide with G4V mutation (SGRVK-NH2),7

# Same assay, conditions: H2A peptide vs H4 peptide of the same length
row,Substance,fold reduction in kcat/Km compared to corresponding H4 peptides
1,"H2A-12: C-terminal truncated H2A synthetic peptide, 12 residues (SGRGKQGGKARA-NH2; UniProt P0C0S8 2-13, looked up, fragment)",about 4 fold

# Same assay, conditions: SMARCD2-derived pentapeptide vs H4-5 (also H2A-5)
row,Substance,fold difference in kcat and kcat/Km compared to H4-5
1,SGRGA,less than 2 fold

# Same assay, conditions: fluorescence assay; compared to H4-5
row,kinetic parameters relative to unmodified H4-5 (in words),Substance
1,comparable kinetic parameters,H4K5ac: H4 pentapeptide with Lys5 acetylation (SGRGK(Ac)-NH2)

# Same assay, conditions: normalized to wild-type H4-5; fluorescence assay
Substance,fold decrease in kcat compared to H4-5,fold reduction in kcat/Km compared to H4-5
G2E: oncohistone H4/H2A pentapeptide with G2E mutation (SERGK-NH2),3 fold,–
G4D: oncohistone H4/H2A pentapeptide with G4D mutation (SGRDK-NH2),less than 2 fold,–
G4S: oncohistone H4/H2A pentapeptide with G4S mutation (SGRSK-NH2),7 fold,17 fold
G4V: oncohistone H4/H2A pentapeptide with G4V mutation (SGRVK-NH2),less than 2 fold,–
"H4R3me1: H4 pentapeptide with Arg3 monomethylation (SG[Rme1]GK-NH2; UniProt P62805 2-6, looked up, fragment)",–,3.6 fold
"H4R3me2a: H4 pentapeptide with Arg3 asymmetric dimethylation (SG[Arg(Me2a)]GK-NH2; UniProt P62805 2-6, looked up, fragment)",–,8 fold
H4R3me2s: H4 pentapeptide with Arg3 symmetric dimethylation (SG[Arg(Me2s)]GK-NH2),–,17 fold
H4pS1: H4 pentapeptide with Ser1 phosphorylation ([pS]GRGK-NH2),2.3 fold,over 100 fold
R3H: oncohistone H4/H2A pentapeptide with R3H mutation (SGHGK-NH2),1.5 fold,6.5 fold
R3Q: oncohistone H4/H2A pentapeptide with R3Q mutation (SGQGK-NH2),3 fold,200 fold
S1L: oncohistone H4/H2A pentapeptide with S1L mutation (LGRGK-NH2),5 fold,–

# Target: T1, hNatD
# Assay: MALDI-MS acetylation assay
# Assay type: biochemical
# Conditions: relative to wild-type H4-5
# Procedure, shortened: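 Human NatD 50 nM with 50 µM AcCoA in 25 mM HEPES, 150 mM NaCl, pH 7.5, 25 °C. Reaction started by adding peptide in 2-fold dilutions. Cysteine peptides were pre-reduced with DTT and diluted in buffer containing 10 mM DTT. Timed aliquots were quenched 1:1 in 0.1% TFA and spotted with CHCA for MALDI-MS of acetylated product. Initial slopes were fitted to Michaelis-Menten or substrate-inhibition models, in duplicate.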
row,Substance,fold reduction in kcat/Km compared to H4-5
1,CGRGK [S1C],~ 100 fold
2,S1F: oncohistone H4/H2A pentapeptide with S1F mutation (FGRGK-NH2),"over 1,000 fold"
3,SGCGK [R3C],17 fold
